# High-throughput results: PubChem, several laboratories
# MDM2 E3 inh: Mdm2 E3 ligase (human) inhibition | Q00987 | 210,000 tested, 0.11% active | signal enhancement, % at 5 µM | cell-based MDM2 ubiquitination luciferase reporter, 2 h; 0 = plate control, 100 = twice control, blank-subtracted;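 active means signal enhancement of 30% or more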;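 further: luminescence tracks abundance of the self-degrading MDM2-luciferase fusion protein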
# Target sequence (Q00987 whole entry, looked up, the tested form may be a part): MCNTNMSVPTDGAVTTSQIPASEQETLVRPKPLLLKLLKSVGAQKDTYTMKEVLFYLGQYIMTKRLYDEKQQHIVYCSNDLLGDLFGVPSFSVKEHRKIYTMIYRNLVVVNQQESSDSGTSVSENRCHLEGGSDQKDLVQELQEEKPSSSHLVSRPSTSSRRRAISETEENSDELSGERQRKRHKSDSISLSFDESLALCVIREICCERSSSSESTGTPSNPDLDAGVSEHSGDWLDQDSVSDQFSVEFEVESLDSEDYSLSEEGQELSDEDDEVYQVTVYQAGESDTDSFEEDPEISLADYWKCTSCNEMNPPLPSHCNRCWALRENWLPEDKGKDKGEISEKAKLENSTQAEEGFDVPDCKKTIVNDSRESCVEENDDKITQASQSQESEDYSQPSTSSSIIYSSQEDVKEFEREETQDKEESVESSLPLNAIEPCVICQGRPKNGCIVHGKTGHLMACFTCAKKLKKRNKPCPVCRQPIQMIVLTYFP
#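 system = mammalian cells stably expressing self-ubiquitinating, self-degrading MDM2 E3–luciferase fusion | quantity = 2000 cells per well seeded | incubation = 4 h cell settling then 2 h compound exposure, 37 °C | signal = SteadyLite luminescence, 15 min reagent step | benchmarks = plate control and blank wells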
# S1P4 antagonist: human S1P4 receptor antagonism; S1P4-expressing cells, antagonist mode, reporter read-out; inhibition, % at 4.98 µM; O95977; 220,000 tested, 0.26% active; in the data active means inhibition above about 29%
# S1P4 agonist: agonists of human S1P4 receptor; S1P4-expressing cell line, agonist reporter assay; activation, % at 4.98 µM; 220,000 tested, 0.35% active; in the data active means activation above about 11%
# S1P3 antag: S1P3 (human) receptor antagonism | 170,000 tested, 0.27% active | Q99500 | inhibition, % at 4.98 µM | CHO S1P3 NFAT-BLA reporter, FRET fluorescence, antagonist mode | AID 485;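 active means inhibition above the plate cutoff, the mean inhibition of test wells on that plate plus 3 SD, cut at about 28% in these data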;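 further: cells challenged with S1P at its EC80 of 0.8 µM; blue over green emission ratio from cleaved BLA substrate after 4 h stimulation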
# Hsp70 act: switches on Hsp70 transcription; HeLa Hsp70 promoter luciferase reporter, luminescence; scaled: vehicle 0, proteasome-inhibitor control 100%; activation, % at 10 µM; 200,000 tested, 0.04% active; AID 1203;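 active means activation above the mean across all tested compounds plus 3 SD, cutoff set per campaign, cut at about 5.5% in these data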
# Dynein cargo inh: dynein cargo transport inhibition | 3617.4 mouse cells, GR-EGFP nuclear translocation imaging; test concentration mostly 20 µM; stimulated with dexamethasone, 1 µM; active compounds read low | z-score, hits read low | 220,000 tested, 0.47% active;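 active means plate z-score of nuclear minus cytoplasmic receptor signal below a set negative limit, without overly bright fluorescence or cell loss, cut at about -3.5 in these data, passing the limit was not always enough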;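 further: z-score of nuclear minus cytoplasmic ring GR-EGFP intensity difference per well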
#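 Buffer or medium: tetracycline-free induction medium containing charcoal-stripped FBS / Reagent: dexamethasone agonist, 1.0 µM final, for 30 min / Technique: automated 10x imaging of fixed Hoechst-stained cells / Times: induction 48 h, compound 1 h, agonist 30 min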
# Hits are given with their value; . = inactive; / = no result given. The list is not random: actives were taken first. Their share in the collection is about 1.3%.
SMILES,MDM2 E3 inh,S1P4 antagonist,S1P4 agonist,S1P3 antag,Hsp70 act,Dynein cargo inh
Cc1cc2nc3n(c2cc1C)CC1CC(C(=O)NCC2CC2)N(C)C31 (stereo not given),.,/,/,/,/,.
CC(C)(C)C1CCc2onc(C(=O)NCc3ccc(F)cc3)c2C1 (stereo not given),.,.,.,64,.,.
CCOC(=O)c1sc(NC(C)=O)nc1C,.,.,.,/,.,.
CCCn1c(Nc2nc3ccccc3n2C)nc2ccccc21,.,.,.,58,.,.
CC(C)CCC(C(=O)O)C(C)CC(=O)NNC(=O)c1ccco1 (stereo not given),.,.,.,.,.,.
COc1ccc(CN(CC2CCC(C(=O)O)CC2)C(=S)Nc2ccccc2C)cc1 (stereo not given),.,.,.,.,.,.
Cc1oc2ccccc2c1CC(=O)NCCCN(C)C,.,.,.,.,/,.
CSC1=NCCN1C(=O)Cc1ccc(Cl)cc1,.,.,.,66,.,.
C=CCC(Nc1ccccc1)c1ccc(OC)c(OC)c1 (stereo not given),.,.,.,.,/,.
O=C(/C=C1\C(=O)Nc2ccccc21)/C=C1\C(=O)Nc2ccccc21,.,46,.,.,/,-4.4
Cn1cc(/C=N/n2cnc3scc(-c4ccc(Cl)cc4)c3c2=O)c2ccccc21,.,.,.,56,.,.
COCCn1nnnc1C(c1cccs1)N1CCCC(C)C1 (stereo not given),.,.,.,.,.,.
CC1CCCN(C(=O)CCCn2c(=S)[nH]c3ccccc3c2=O)C1 (stereo not given),.,.,.,/,.,.
O=C(N/N=C/c1ccc(N2CCOCC2)o1)c1cccc([N+](=O)[O-])c1,.,.,.,.,.,.
CC(=O)Nc1ccc(S(=O)(=O)N2CCN=C2SCc2cccnc2)cc1,32,.,.,.,.,.
C=C1C(C(=O)Nc2ccc(OC)cc2)C1C(=O)Nc1ccc(OC)cc1 (stereo not given),.,.,.,.,/,.
COc1ccc(C(=O)C[n+]2cccc(C)c2C)cc1[N+](=O)[O-],.,.,.,.,.,.
O=C(c1cc(COc2ccc3ncccc3c2)on1)N1CCCCCC1,.,.,.,.,.,.
O=C(CCC(=O)N/N=C/c1cc(Cl)cc(Cl)c1O)NCc1ccccc1,.,.,.,.,.,.
CCN(CC)c1ccc(NC2=C(Cl)C(=O)c3ccccc3C2=O)cc1,.,.,.,.,.,-4.4
Cc1ccc2c(c1)N(CC(=O)OC(CC(C)C)C(=O)NC1CCCC1)C(=O)CO2 (stereo not given),.,.,.,90,.,.
COc1ccc(-c2cc(C(=O)N/N=C/c3ccc4c(c3)OCO4)c3ccccc3n2)c(OC)c1,.,.,.,/,.,.
O=C(O)CCn1cc(C(=O)O)c(-c2ccccc2)n1,.,.,.,.,/,.
Cc1cc(C)c(NC(=O)CN2CCN(C)CC2)c(C)c1,.,/,/,79,/,.
CCOC(=O)c1sc(=S)n(-c2ccccc2)c1N(C(C)=O)C(C)=O,31,.,.,.,.,.
SMILES,MDM2 E3 inh,S1P4 antagonist,S1P4 agonist,S1P3 antag,Hsp70 act,Dynein cargo inh
O=S(=O)(Cc1ccccc1)NCc1ccccn1,.,.,.,103,.,.
O=C(Cn1cnc2ccccc2c1=O)NCCC(=O)N1CCN(Cc2ccccc2)CC1,34,.,.,.,.,.
Cc1nccc(-c2cccc(NC(=O)c3ccccc3Cl)c2)n1,.,.,.,.,/,.
COC(=O)c1cc(=O)n(Cc2ccc3c(c2)OCO3)c(=Nc2ccccc2)s1,.,.,.,.,.,-3.5
CCn1c(/C=C/N(C(C)=O)c2ccccc2)[n+](CC)c2ccc(Cl)cc21,/,.,.,.,.,.
c1ccc(-c2nccc(-c3ccc4c(c3)OCO4)n2)cc1,.,.,.,.,.,.
O=C(Nc1ccccc1)C1=C(O)CC(c2ccco2)CC1=Nc1ccccc1 (stereo not given),.,.,.,.,.,.
CC1CCN(C(=O)CSc2ccc(-c3ccccc3)nn2)CC1,.,.,.,.,.,.
C/C(=N\NC(=O)C1(C)NC(C)(C)Cc2ccccc21)c1ccccc1 (stereo not given),.,.,.,.,.,.
COc1cccc(-n2c(SCC(=O)N3CCOCC3)nnc2-c2c[nH]c3ccccc23)c1,.,.,.,53,.,.
Cc1cc(NC(=O)c2ccc(Cl)cc2)c(C(C)C)cc1O,.,47,.,/,.,.
O=[N+]([O-])c1cc(S(=O)(=O)N2CCCCCC2)ccc1Cl,.,86,.,.,.,.
CC(=O)Nc1cccc(NC(=O)CSc2nnnn2C)c1,.,.,.,70,.,.
CCCc1cc(=O)[nH]c(Nc2ccc(OC)c(Cl)c2)n1,.,.,.,92,.,.
CCOC(=O)C1=C(c2ccccc2)O/C(=C(/C#N)C(F)(F)F)S1,68,.,.,/,.,.
Cc1cc(C(=O)Nc2cccc3ccccc23)n(-c2ccccc2)n1,42,.,.,.,.,.
CC(C)(C)NC(=S)NNC(=O)c1cccc(Br)c1,.,.,.,.,.,.
O=C(/C=C/c1ccco1)Nc1ccc2nc3n(c(=O)c2c1)CCCC3,.,.,.,.,.,.
C=CCN(CC=C)C(=O)c1ccccc1NC(=O)c1ccccc1C,.,.,.,/,.,.
O=C(N/N=C\c1ccc(Cl)s1)c1cccs1,31,.,.,/,.,.
CNC(=O)c1sc(-c2cccs2)nc1C,.,.,.,.,.,.
COc1ccc(-c2nc(-c3ccccc3OC)no2)cc1OC,.,.,.,54,.,.
N=C(c1ccc([N+](=O)[O-])cc1)N1CCCCCC1,.,.,.,.,.,.
O=S(=O)(Nc1cnc2ccccc2c1)N1CCCCCC1,.,.,.,.,.,.
c1ccc(C2=Nn3c(Cn4nnc5ccccc54)nnc3SC2)cc1,.,.,.,.,/,.
SMILES,MDM2 E3 inh,S1P4 antagonist,S1P4 agonist,S1P3 antag,Hsp70 act,Dynein cargo inh
COc1ccc(S(=O)(=O)NN(C)c2ncc(C(F)(F)F)cc2Cl)cc1,36,.,.,.,.,.
O=C(Nc1ccc(N2CCOCC2)cc1)Nc1ccc2nc(-c3ccco3)c(-c3ccco3)nc2c1,.,.,.,57,.,.
C=CCN(c1cccc(C(F)(F)F)c1)S(=O)(=O)c1cccc(C(=O)OCC(=O)NCCC)c1,116,.,.,.,.,.
O=C(CSc1n[nH]c(-c2ccncc2)n1)c1ccccc1,.,.,.,72,.,.
CN1CCN(C2=C(Cl)C(=O)N(Cc3ccccc3)C2=O)CC1,.,.,.,.,.,.
CN(c1nnc(N)s1)C1CCCCC1,/,.,.,95,.,.
Cc1ccc(NC(=O)c2ccc(CNc3c(N4CCC(C)CC4)c(=O)c3=O)cc2)cc1,.,.,.,.,/,.
CCOC(=O)c1nn(-c2ccc(F)cc2)c2nc(CC(C)C)c(C#N)c(=O)n12,35,.,.,/,.,.
CS(=O)(=O)Nc1cccc(C2=NN(S(C)(=O)=O)C(c3ccc4c(c3)OCO4)C2)c1 (stereo not given),.,.,.,.,.,.
